The text below walks through data of ChEMBL document CHEMBL3734701, “Synthesis and antibacterial activity of 4″-O-(trans-β-arylacrylamido)carbamoyl azithromycin analogs” (2015).

Format in all cases: functional
In test [1] the test system is Staphylococcus aureus. As to the kind of experiment: Antibacterial activity against erythromycin-susceptible Staphylococcus aureus ATCC 25923 by broth microdilution method. Summed up:
(§1)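 Broth microdilution MIC following the NCCL-recommended method. Panel of sensitive and resistant Gram-positive strains: S. pyogenes S2 (erythromycin-susceptible clinical isolate), S. aureus ATCC25923 and S. pneumoniae ATCC49619 (erythromycin-susceptible). Azithromycin and clarithromycin were run alongside as references.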

In test [2] the test system is Streptococcus pneumoniae. Nature of the test: Antibacterial activity against erythromycin-susceptible Streptococcus pneumoniae ATCC 49619 by broth microdilution method. The essentials:
as §1
In general terms: Broth dilution looks for growth in wells or tubes with falling amounts of substance.

Test [3] has as its system Streptococcus pyogenes. Nature of the test: Antibacterial activity against clinically isolated erythromycin-susceptible Streptococcus pyogenes S2 by broth microdilution method. Summed up: as §1
For test [4], the system named is Staphylococcus aureus. Nature of the test: Antibacterial activity against clinically isolated penicillin-resistant Staphylococcus aureus by broth microdilution method. The essentials:
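Clinical penicillin-resistant S. aureus isolate, not further characterized, tested in a Gram-positive panel. MIC was measured by broth microdilution following NCCL recommendations, with azithromycin and clarithromycin as references.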

Test [5] has as its system Staphylococcus aureus. Nature of the test: Antibacterial activity against methicillin-susceptible Staphylococcus aureus ATCC 29213 by broth microdilution method. The essentials:
(§2)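 MICs measured in vitro by broth microdilution following NCCL recommendations, against a Gram-positive panel of sensitive and resistant strains. Azithromycin and clarithromycin were tested alongside as references.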

In test [6] the test system is Streptococcus pneumoniae. Nature of the test: Antibacterial activity against erythromycin-resistant Streptococcus pneumoniae B1 expressing ermB gene by broth microdilution method. The essentials:
as §2

The test system of test [7] is Streptococcus pneumoniae. As to the kind of experiment: Antibacterial activity against erythromycin-resistant Streptococcus pneumoniae A22072 expressing mefA gene by broth microdilution method. Summed up: as §2
Test [8] deals with Streptococcus pneumoniae. Nature of the test: Antibacterial activity against erythromycin-resistant Streptococcus pneumoniae AB11 expressing ermB and mefA genes by broth microdilution method. The essentials:
as §2

Test [9] has as its system Streptococcus pyogenes. As to the kind of experiment: Antibacterial activity against clinically isolated erythromycin-resistant Streptococcus pyogenes R2 by broth microdilution method. Summed up:
as §2

Test [10] concerns Streptococcus pneumoniae. As to the kind of experiment: Potency index, ratio of EMA MIC to test compound MIC for erythromycin-resistant Streptococcus pneumoniae A22072 expressing mefA gene.
Test [11] deals with Streptococcus pneumoniae. As to the kind of experiment: Potency index, ratio of AZM MIC to test compound MIC for erythromycin-resistant Streptococcus pneumoniae A22072 expressing mefA gene.
Test [12] concerns Streptococcus pneumoniae. Nature of the test: Potency index, ratio of EMA MIC to test compound MIC for erythromycin-resistant Streptococcus pneumoniae B1 expressing ermB gene.
Test [13] concerns Streptococcus pneumoniae. As to the kind of experiment: Potency index, ratio of AZM MIC to test compound MIC for erythromycin-resistant Streptococcus pneumoniae B1 expressing ermB gene.
The subject of test [14] is Streptococcus pyogenes. As to the kind of experiment: Potency index, ratio of EMA MIC to test compound MIC for clinically isolated erythromycin-resistant Streptococcus pyogenes R2.
Test [15] deals with Streptococcus pyogenes. Nature of the test: Potency index, ratio of AZM MIC to test compound MIC for clinically isolated erythromycin-resistant Streptococcus pyogenes R2.

In general, MIC refers to the lowest concentration that inhibits growth of the organism.

Converted amounts (≈) assume the structure as drawn. A value given as a limit tells only on which side of the number the result lay.

As to `CC[C@H]1OC(=O)[C@@H](C)[C@H](O[C@H]2C[C@@](C)(OC)[C@@H](OC(=O)NNC(=O)/C=C/c3cccs3)[C@H](C)O2)[C@@H](C)[C@H](O[C@H]2O[C@@H](C)C[C@@H](N(C)C)[C@@H]2O)[C@@](C)(O)C[C@H](C)CN(C)[C@@H](C)[C@@H]2OC(=O)O[C@@]12C`, the MIC turned out to be 32 µg/mL (≈ 33 µM) against Staphylococcus aureus [1]; 8 µg/mL (≈ 8.25 µM) against Streptococcus pneumoniae [2]; 0.25 µg/mL (≈ 0.258 µM) in the test on Streptococcus pyogenes [3]; 64 µg/mL (≈ 66 µM) against Staphylococcus aureus [4]; 64 µg/mL (≈ 66 µM) against Staphylococcus aureus [5]; 2 µg/mL (≈ 2.06 µM) against Streptococcus pneumoniae [6]. Further, the MIC is 0.015 µg/mL (≈ 0.0155 µM) in the test on Streptococcus pneumoniae [7], 4 µg/mL (≈ 4.13 µM) against Streptococcus pneumoniae [8] and no less than 128 µg/mL in the test on Streptococcus pyogenes [9]. The Ratio in the test with Streptococcus pneumoniae [10] is 512; in the test on Streptococcus pneumoniae [11], 256.
With `CC[C@H]1OC(=O)[C@@H](C)[C@H](O[C@@H]2C[C@](C)(OC)[C@H](OC(=O)NNC(=O)/C=C/c3ccc(Cl)cc3)[C@@H](C)O2)[C@H](C)[C@H](O[C@H]2O[C@@H](C)C[C@@H](N(C)C)[C@@H]2O)[C@@](C)(O)C[C@H](C)CN(C)[C@@H](C)[C@H](OC(=O)NCc2ccc(OC)cc2)[C@@]1(C)O`, the minimal inhibitory concentration (MIC) against Staphylococcus aureus [1] was determined as 0.5 µg/mL (≈ 0.441 µM); in the test with Streptococcus pneumoniae [2], 0.5 µg/mL (≈ 0.441 µM); against Streptococcus pyogenes [3] it was 0.5 µg/mL (≈ 0.441 µM); in the test on Staphylococcus aureus [4], 2 µg/mL (≈ 1.76 µM); in the test on Staphylococcus aureus [5], 2 µg/mL (≈ 1.76 µM); in the test with Streptococcus pneumoniae [6], 0.25 µg/mL (≈ 0.22 µM). Moreover, the MIC against Streptococcus pneumoniae [7] is 0.12 µg/mL (≈ 0.106 µM); in the test with Streptococcus pneumoniae [8] it was 1 µg/mL (≈ 0.881 µM); with Streptococcus pyogenes [9], 4 µg/mL (≈ 3.52 µM). Moreover, the Ratio is recorded as 512 with Streptococcus pneumoniae [12], 512 in the test on Streptococcus pneumoniae [13], 32 with Streptococcus pyogenes [14] and 32 in the test with Streptococcus pyogenes [15].
For `CC[C@@H]1OC(=O)[C@H](C)[C@@H](O[C@H]2C[C@@](C)(OC)[C@@H](OC(=O)NNC(=O)/C=C/c3cccs3)[C@H](C)O2)[C@@H](C)[C@@H](O[C@@H]2O[C@H](C)C[C@H](N(C)C)[C@H]2O)[C@](C)(O)C[C@@H](C)CN(C)[C@H](C)[C@@H](OC(=O)NCc2ccc(OC)cc2)[C@]1(C)O`, the MIC with Staphylococcus aureus [1] was 0.5 µg/mL (≈ 0.452 µM); against Streptococcus pneumoniae [2], 0.25 µg/mL (≈ 0.226 µM); in the test on Streptococcus pyogenes [3], 0.25 µg/mL (≈ 0.226 µM); against Staphylococcus aureus [4], 2 µg/mL (≈ 1.81 µM); in the test on Staphylococcus aureus [5], 1 µg/mL (≈ 0.904 µM); in the test on Streptococcus pneumoniae [6] it was 0.5 µg/mL (≈ 0.452 µM). In addition, the values for the MIC against Streptococcus pneumoniae [7], against Streptococcus pneumoniae [8] and in the test on Streptococcus pyogenes [9] were 0.03 µg/mL (≈ 0.0271 µM), 1 µg/mL (≈ 0.904 µM) and 32 µg/mL (≈ 28.9 µM), respectively. In addition, the Ratio in the test with Streptococcus pneumoniae [12] and in the test with Streptococcus pneumoniae [13] was 256 each time.
Consider `CC[C@H]1OC(=O)[C@@H](C)[C@H](O[C@@H]2C[C@](C)(OC)[C@H](OC(=O)NNC(=O)/C=C/c3ccc(Br)cc3)[C@@H](C)O2)[C@H](C)[C@H](O[C@H]2O[C@@H](C)C[C@@H](N(C)C)[C@@H]2O)[C@@](C)(O)C[C@H](C)CN(C)[C@@H](C)[C@H](OC(=O)NCc2ccc(OC)cc2)[C@@]1(C)O`, for which the MIC with Staphylococcus aureus [1] was determined as 1 µg/mL (≈ 0.848 µM); against Streptococcus pneumoniae [2] it was 0.25 µg/mL (≈ 0.212 µM); against Streptococcus pyogenes [3], 0.5 µg/mL (≈ 0.424 µM); in the test on Staphylococcus aureus [4], 2 µg/mL (≈ 1.7 µM); with Staphylococcus aureus [5], 2 µg/mL (≈ 1.7 µM); with Streptococcus pneumoniae [6] it was 0.5 µg/mL (≈ 0.424 µM). The figures for the MIC against Streptococcus pneumoniae [7], against Streptococcus pneumoniae [8] and with Streptococcus pyogenes [9] were 0.25 µg/mL (≈ 0.212 µM), 1 µg/mL (≈ 0.848 µM) and 16 µg/mL (≈ 13.6 µM), respectively. The Ratio in the test on Streptococcus pneumoniae [12] and in the test with Streptococcus pneumoniae [13] was 256 throughout.
As to `CC[C@H]1OC(=O)[C@@H](C)[C@H](O[C@H]2C[C@@](C)(OC)[C@@H](OC(=O)NNC(=O)/C=C/c3ccc(Br)cc3)[C@H](C)O2)[C@@H](C)[C@H](O[C@H]2O[C@@H](C)C[C@@H](N(C)C)[C@@H]2O)[C@@](C)(O)C[C@H](C)CN(C)[C@@H](C)[C@@H]2OC(=O)O[C@@]12C`, the MIC turned out to be 4 µg/mL (≈ 3.84 µM) against Staphylococcus aureus [1]; 4 µg/mL (≈ 3.84 µM) against Streptococcus pneumoniae [2]; 1 µg/mL (≈ 0.96 µM) against Streptococcus pyogenes [3]; 8 µg/mL (≈ 7.68 µM) with Staphylococcus aureus [4]; 4 µg/mL (≈ 3.84 µM) with Staphylococcus aureus [5]; 8 µg/mL (≈ 7.68 µM) against Streptococcus pneumoniae [6]. In addition, the MIC is 0.25 µg/mL (≈ 0.24 µM) against Streptococcus pneumoniae [7], 4 µg/mL (≈ 3.84 µM) against Streptococcus pneumoniae [8] and 16 µg/mL (≈ 15.4 µM) in the test on Streptococcus pyogenes [9].
On to `CC[C@H]1OC(=O)[C@@H](C)[C@H](O[C@H]2C[C@@](C)(OC)[C@@H](OC(=O)NNC(=O)/C=C/c3ccc(OC)c(OC)c3)[C@H](C)O2)[C@@H](C)[C@H](O[C@H]2O[C@@H](C)C[C@@H](N(C)C)[C@@H]2O)[C@@](C)(O)C[C@H](C)CN(C)[C@@H](C)[C@@H]2OC(=O)O[C@@]12C`, for which the MIC came to 8 µg/mL (≈ 7.82 µM) against Staphylococcus aureus [1]; 2 µg/mL (≈ 1.95 µM) in the test with Streptococcus pneumoniae [2]; 0.5 µg/mL (≈ 0.489 µM) against Streptococcus pyogenes [3]; 8 µg/mL (≈ 7.82 µM) in the test on Staphylococcus aureus [4]; 16 µg/mL (≈ 15.6 µM) in the test on Staphylococcus aureus [5]; 32 µg/mL (≈ 31.3 µM) against Streptococcus pneumoniae [6]. Further, the MIC in the test on Streptococcus pneumoniae [7] was found to be 0.5 µg/mL (≈ 0.489 µM); in the test on Streptococcus pneumoniae [8], 8 µg/mL (≈ 7.82 µM); in the test on Streptococcus pyogenes [9], 64 µg/mL (≈ 62.5 µM).
As for `CC[C@@H]1OC(=O)[C@H](C)[C@@H](O[C@H]2C[C@@](C)(OC)[C@@H](OC(=O)NNC(=O)/C=C/c3ccco3)[C@H](C)O2)[C@@H](C)[C@@H](O[C@@H]2O[C@H](C)C[C@H](N(C)C)[C@H]2O)[C@](C)(O)C[C@@H](C)CN(C)[C@H](C)[C@@H](OC(=O)NCc2ccc(OC)cc2)[C@]1(C)O`, the MIC in the test on Staphylococcus aureus [1] was found to be 1 µg/mL (≈ 0.917 µM); against Streptococcus pneumoniae [2], 0.5 µg/mL (≈ 0.459 µM); in the test with Streptococcus pyogenes [3] it was 0.25 µg/mL (≈ 0.229 µM); with Staphylococcus aureus [4] it was 2 µg/mL (≈ 1.83 µM); against Staphylococcus aureus [5], 4 µg/mL (≈ 3.67 µM); in the test with Streptococcus pneumoniae [6] it was 2 µg/mL (≈ 1.83 µM). The MIC with Streptococcus pneumoniae [7] was 0.25 µg/mL (≈ 0.229 µM); against Streptococcus pneumoniae [8], 8 µg/mL (≈ 7.34 µM); against Streptococcus pyogenes [9], 64 µg/mL (≈ 58.7 µM).
